Experimental data published in PMC8296307 (Epilepsy research, 2021).
Read-outs that look alike come from different tables or passages of the source.

How the values were obtained:
[1] = target: T1, m5-HT2A (Mus musculus, UniProt P35363); test: Radioligand competition binding, [3H]Ketanserin, m5-HT2A in HEK293 membranes
[2] = target: T2, h5-HT2C-INI (Homo sapiens, UniProt P28335); type: binding; settings: [3H]Mesulergine, one-site fit Ki
T2 sequence (P28335 33-458): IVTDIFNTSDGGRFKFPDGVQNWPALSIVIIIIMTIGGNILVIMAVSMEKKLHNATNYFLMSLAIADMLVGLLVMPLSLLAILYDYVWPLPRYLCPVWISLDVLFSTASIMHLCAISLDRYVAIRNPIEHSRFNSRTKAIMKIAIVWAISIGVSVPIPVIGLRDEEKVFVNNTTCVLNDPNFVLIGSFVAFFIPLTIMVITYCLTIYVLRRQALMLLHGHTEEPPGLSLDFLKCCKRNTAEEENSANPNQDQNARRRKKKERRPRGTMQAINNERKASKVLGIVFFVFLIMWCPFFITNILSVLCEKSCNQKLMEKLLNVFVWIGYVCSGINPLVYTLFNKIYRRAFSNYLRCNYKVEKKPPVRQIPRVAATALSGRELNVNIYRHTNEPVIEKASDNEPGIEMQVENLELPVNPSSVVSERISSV

[3] = target: T3, m5-HT2C-VNV (Mus musculus, UniProt P34968, I157V/I161V); type: binding
T3 sequence (P34968 33-459 I157V/I161V): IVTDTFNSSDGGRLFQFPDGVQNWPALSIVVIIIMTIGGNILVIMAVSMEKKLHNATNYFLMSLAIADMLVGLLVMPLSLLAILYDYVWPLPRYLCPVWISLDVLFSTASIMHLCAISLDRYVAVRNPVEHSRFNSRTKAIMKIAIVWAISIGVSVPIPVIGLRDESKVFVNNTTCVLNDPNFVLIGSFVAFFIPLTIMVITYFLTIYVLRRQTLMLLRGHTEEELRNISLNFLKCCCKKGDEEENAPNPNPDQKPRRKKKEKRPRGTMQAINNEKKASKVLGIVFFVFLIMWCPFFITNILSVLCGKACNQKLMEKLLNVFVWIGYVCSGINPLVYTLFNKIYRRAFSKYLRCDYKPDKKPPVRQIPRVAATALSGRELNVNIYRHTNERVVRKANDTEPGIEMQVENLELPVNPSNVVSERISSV

[4] = target: h5-HT2A (Homo sapiens, UniProt P28223); test: 5-HT2AR-mediated phosphoinositide hydrolysis, h5-HT2A in HEK293 cells; type: cell-based; settings: relative to 5-HT
[5] = target: T1, m5-HT2A; test: 5-HT2AR-mediated phosphoinositide hydrolysis, m5-HT2A in HEK293 cells; type: cell-based
[6] = target: T2, h5-HT2C-INI; test: 5-HT2CR-mediated phosphoinositide hydrolysis, h5-HT2C-INI in HEK293 cells; type: cell-based; settings: for agonist efficacy: relative to 5-HT
[7] = target: T3, m5-HT2C-VNV; test: 5-HT2CR-mediated phosphoinositide hydrolysis, m5-HT2C-VNV in HEK293 cells; type: cell-based; settings: for agonist efficacy: relative to 5-HT
[8] = test system: C57BL/6J mice; test: DOI-elicited head-twitch response; type: in vivo, mouse; settings: for HTR (mean count): 10-minute session
Procedure, shortened: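 C57BL/6J mice were acclimated to the testing room for ≥60 min. They then received s.c. vehicle (Milli-Q water) or test compound (1, 3 or 5.6 mg/kg), followed 10 min later by s.c. 5-HT2R agonist challenge (1.0 mg/kg). After a further 10 min, mice were placed in the open field for a 10-min session. Head twitches (rapid, discrete head jerks) were counted with a tally counter by an observer blind to treatment.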

[9] = test system: juvenile Fmr1 knockout mice; settings: ref Armstrong et al., 2020; cited from earlier work
[10] = test system: juvenile Fmr1 knockout mice; test: Audiogenic seizures; type: in vivo, mouse; settings: for lethality: vehicle 60%; for seizure prevalence (TCS): vehicle 70%; for mean WRJ duration (± SD): vehicle 10 (±5)
[11] = test system: C57BL/6J mice; test: Head-twitch response; type: in vivo, mouse; settings: vehicle 2.6
[12] = test system: C57BL/6J mice; test: Locomotor activity in open field; type: in vivo, mouse
[13] = steady-state clinical dosing of 10 mg twice daily in monkeys; ref FDA briefing document NDA22529; cited from earlier work
[14] = phosphoinositide hydrolysis, mean
[15] = phosphoinositide hydrolysis, mean (95% CI)
[16] = lorcaserin 5.6 mg/kg with M100907 0.03 mg/kg pretreatment
[17] = 30 mg/kg i.p., 30 min before test

T1 sequence (P35363 whole entry): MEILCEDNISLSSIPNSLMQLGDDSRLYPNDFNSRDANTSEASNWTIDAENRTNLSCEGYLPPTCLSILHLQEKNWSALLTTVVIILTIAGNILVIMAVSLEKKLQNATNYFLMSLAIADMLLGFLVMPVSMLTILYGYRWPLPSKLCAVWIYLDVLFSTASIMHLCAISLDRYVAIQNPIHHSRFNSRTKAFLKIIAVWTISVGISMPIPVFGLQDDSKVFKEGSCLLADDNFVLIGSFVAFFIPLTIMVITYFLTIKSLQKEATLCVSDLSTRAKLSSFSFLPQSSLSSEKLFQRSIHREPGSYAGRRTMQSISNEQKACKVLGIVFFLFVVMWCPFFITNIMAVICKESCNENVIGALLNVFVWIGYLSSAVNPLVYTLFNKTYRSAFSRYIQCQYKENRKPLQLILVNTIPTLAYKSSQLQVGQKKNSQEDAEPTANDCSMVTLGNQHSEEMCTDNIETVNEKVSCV
Chain of h5-HT2A (P28223 whole entry): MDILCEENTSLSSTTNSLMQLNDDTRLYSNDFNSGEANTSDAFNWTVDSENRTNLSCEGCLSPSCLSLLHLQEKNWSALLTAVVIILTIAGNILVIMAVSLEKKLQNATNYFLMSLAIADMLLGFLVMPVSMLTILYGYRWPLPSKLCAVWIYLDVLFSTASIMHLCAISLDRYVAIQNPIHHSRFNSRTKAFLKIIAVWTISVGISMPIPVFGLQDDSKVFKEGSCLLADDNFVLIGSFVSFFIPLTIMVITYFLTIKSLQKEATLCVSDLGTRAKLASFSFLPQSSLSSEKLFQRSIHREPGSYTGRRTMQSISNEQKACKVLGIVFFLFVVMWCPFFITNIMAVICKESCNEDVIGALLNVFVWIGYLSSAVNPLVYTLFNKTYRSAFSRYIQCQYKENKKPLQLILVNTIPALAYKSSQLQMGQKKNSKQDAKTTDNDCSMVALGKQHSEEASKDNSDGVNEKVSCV

COc1cc(CC(C)N)c(OC)cc1I (racemic) [DOI, (±)-2,5-dimethoxy-4-iodoamphetamine]
Ki ([1]; [3H]Ketanserin, one-site fit Ki, mean): 33 nM
pKi (95% CI) ([1]; [3H]Ketanserin, one-site fit Ki, mean (95% CI)): 7.48 (7.54 to 7.42)
pKi (95% CI) at the high-affinity site ([1]; two-site fit Ki model): 8.01 (8.70 to 7.64)
pKi (95% CI) at the low-affinity site ([1]; two-site fit Ki model): 7.02 (7.32 to 6.30)
Ki ([2]; mean): 96 nM
pKi (95% CI) ([2]; mean (95% CI)): 7.02 (7.11 to 6.93)
Ki ([3]; [3H]Mesulergine, one-site fit Ki, mean): 65 nM
pKi (95% CI) ([3]; [3H]Mesulergine, one-site fit Ki, mean (95% CI)): 7.19 (7.28 to 7.10)
agonist efficacy [4]: full efficacy h5-HT2AR agonist activity
EC50 [5, 14]: 1 nM
pEC50 (95% CI) [5, 15]: 9.00 (9.44 to 8.57)
agonist efficacy ([5]; relative to 5-HT): full efficacy m5-HT2AR agonist activity
EC50 [6, 14]: 4.1 nM
pEC50 (95% CI) [6, 15]: 8.39 (8.76 to 8.04)
agonist efficacy [6]: full agonists
EC50 [7, 14]: 8 nM
pEC50 (95% CI) [7, 15]: 8.10 (8.41 to 7.80)
agonist efficacy [7]: full agonists
HTR (mean count) ([8]; DOI 1 mg/kg s.c. alone): 37.6
more HTRs than SB242084 plus lorcaserin ([8]; DOI 1 mg/kg vs SB242084 plus lorcaserin 3 mg/kg): 5 fold

CN(C)[C@H]1CCc2c(cccc2-c2ccccc2F)C1 [FPT, (S)-5-(2’-Fluorophenyl)-N,N-dimethyl-1,2,3,4-tetrahydronaphthalen-2-amine]
prevention of AGSs [9]: completely prevents AGSs

O=C(c1ccc(F)cc1)C1CCN(CCn2c(=O)[nH]c3ccccc3c2=O)CC1 [Ketanserin]
Ki ([1]; pKi (95% CI), [3H]Ketanserin, one-site fit Ki, mean (95% CI)): 2.69 nM

C[C@H]1CNCCc2ccc(Cl)cc21 [Lorcaserin]
Ki ([1]; Ki, [3H]Ketanserin, one-site fit Ki, mean): 4460 nM
Ki [3]: 741 nM
EC50 ([5]; EC50, phosphoinositide hydrolysis, mean): 212 nM
Emax ([5]; HEK293): 84.6%
EC50 ([5]; pEC50 (95% CI), phosphoinositide hydrolysis, mean (95% CI)): 209 nM
agonist efficacy [6]: full agonists
EC50 [7]: 15.8 nM
agonist efficacy [7]: full agonists
lethality ([10]; 1 mg/kg i.p.): 67%
seizure prevalence (TCS) ([10]; 1 mg/kg i.p.): 83%
lethality ([10]; 3 mg/kg i.p.): 28%
seizure prevalence (TCS) ([10]; 3 mg/kg i.p.): 56%
attenuation of AGS lethality ([10]; 3 mg/kg, relative to vehicle, not significant (P=0.06)): 32%
attenuation of AGS prevalence ([10]; 3 mg/kg, relative to vehicle, not significant (P=0.5)): 14%
mean WRJ duration (± SD) ([10]; 5.6 mg/kg alone): 19 (±12) seconds
lethality ([10]; 5.6 mg/kg i.p.): 78%
seizure prevalence (TCS) ([10]; 5.6 mg/kg i.p.): 94%
mean WRJ duration (± SD) ([10]; 5.6 mg/kg in combination with M100907 0.03 mg/kg): 20 (±14) seconds
mean TCS onset latency (± SD) ([10]; 5.6 mg/kg, vehicle 41 (±8)): 58 (±21) seconds
lethality ([10]; 10 mg/kg i.p.): 78%
seizure prevalence (TCS) ([10]; 10 mg/kg i.p.): 89%
effect on WRJ latency ([10]; 1, 3, 5.6, 10 mg/kg): did not affect WRJ latency
prevention of AGSs ([10]; 1-10 mg/kg i.p.): ineffective at preventing AGSs
lethality [10, 16]: 50%
seizure prevalence (TCS) [10, 16]: 90%
behaviours observed in treated animals ([10]; some animals that received lorcaserin): purposeless oral movements
HTR (mean count) ([11]; 3 mg/kg s.c. alone): 4.1
HTR (mean count) ([11]; lorcaserin 3 mg/kg with SB242084 0.5 mg/kg s.c.): 7
HTR (mean count) ([11]; lorcaserin 3 mg/kg with SB242084 1 mg/kg s.c.): 6.3
HTR (mean count) ([8]; lorcaserin 3 mg/kg plus DOI 1 mg/kg): 44.1
HTR (mean count) ([8]; lorcaserin 5.6 mg/kg plus DOI 1 mg/kg): 44.9
effect on locomotor activity ([12]; 3 mg/kg s.c. alone, relative to vehicle (P<0.0001)): significantly reduced locomotor activity
effect on locomotor activity ([12]; lorcaserin 3 mg/kg combined with SB242084 0.5 mg/kg, relative to vehicle (P=0.0003)): significantly enhanced locomotor activity
brain concentrations [13]: ~ 1.7 μM

COc1cccc([C@H](O)C2CCN(CCc3ccc(F)cc3)CC2)c1OC [M100907]
lethality ([10]; 0.03 mg/kg i.p. alone): 88%
seizure prevalence (TCS) ([10]; 0.03 mg/kg i.p. alone): 100%

Cc1cccc(C#Cc2ccccc2)n1 [MPEP, 2-methyl-6-(phenylethynyl)pyridine]
lethality [10, 17]: 12%
seizure prevalence (TCS) [10, 17]: 12%
mean latency (± SD) to first episode of WRJ ([10]; 30 mg/kg, vehicle 36 (±11)): 160 (±19) seconds

CN1C[C@@H](NS(=O)(=O)N(C)C)C[C@@H]2c3cccc4c3c(cn4C)C[C@H]21 [Mesulergine]
Ki [3]: 3.39 nM

Cc1cc2c(cc1Cl)N(C(=O)Nc1ccc(Oc3cccnc3C)nc1)CC2 [SB242084]
effect on lorcaserin (3 mg/kg) reduced locomotor activity ([12]; SB242084 0.5 mg/kg and 1 mg/kg s.c.): overturned
